Neddylation inh: inhibitors of cullin neddylation, primary screen, biochemical, TR-FRET, uHTS, NAE and Ubc12 | AID 651699, 2012 | hit rate 0.58% among 360,000 | inhibition, % at 25 µM | NEDD8-conjugating enzyme Ubc12 (Homo sapiens) + NEDD8-activating enzyme E1 regulatory …; in the data active = inhibition above about 36%
Target sequence (P61081 whole entry, looked up): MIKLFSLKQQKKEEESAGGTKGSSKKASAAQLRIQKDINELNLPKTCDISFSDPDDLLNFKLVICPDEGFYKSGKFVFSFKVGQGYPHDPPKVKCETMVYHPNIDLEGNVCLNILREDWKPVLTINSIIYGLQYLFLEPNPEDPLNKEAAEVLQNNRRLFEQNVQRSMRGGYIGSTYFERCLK
Target sequence (Q13564 whole entry, looked up): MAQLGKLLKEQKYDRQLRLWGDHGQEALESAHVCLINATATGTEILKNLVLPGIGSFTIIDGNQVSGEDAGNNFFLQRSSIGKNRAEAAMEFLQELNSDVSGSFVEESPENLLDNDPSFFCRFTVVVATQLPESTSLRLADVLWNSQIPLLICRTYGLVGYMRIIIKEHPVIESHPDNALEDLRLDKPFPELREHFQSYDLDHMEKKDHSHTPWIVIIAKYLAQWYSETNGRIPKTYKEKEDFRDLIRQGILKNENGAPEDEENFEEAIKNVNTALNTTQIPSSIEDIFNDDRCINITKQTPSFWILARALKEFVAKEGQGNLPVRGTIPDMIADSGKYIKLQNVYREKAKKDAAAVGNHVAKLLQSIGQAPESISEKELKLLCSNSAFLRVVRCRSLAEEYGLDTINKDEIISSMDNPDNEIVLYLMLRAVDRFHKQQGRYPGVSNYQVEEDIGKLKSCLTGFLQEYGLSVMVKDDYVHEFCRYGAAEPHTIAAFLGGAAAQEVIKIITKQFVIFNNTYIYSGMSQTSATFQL
CTSL1 counter: Fasciola hepatica cathepsin L1 inhibitors, primary screen, counter-screen for PFM18AAP inhibitor project, biochemical, QFRET, fluorogenic peptide substrate; recombinant F. hepatica cathepsin L1, Z-Leu-Arg-MCA fluorescence; hit rate 0.49% among 300,000; inhibition, % at 5.96 µM;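 active = inhibition above the mean of all tested compounds plus 3 SD, set per screening campaign, cut at about 17% in these data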;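 note: 0% = plate median of test compound wells and 100% = 1 µM Z-Phe-Ala-diazomethylketone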
UBC9 SUMO inh: inhibitors of in vitro SUMOylation cascade, primary screen, biochemical, HTRF, uHTS; SUMO-conjugating enzyme UBC9 (Homo sapiens), P63279; HTRF SUMOylation assay, SAE1/SAE2 + UBC9; inhibition, % at 35 µM; hit rate 0.36% among 290,000; AID 2006, 2009; in the data active = inhibition above about 50%, passing the limit was not always enough
UCH37 DUB inh: inhibitors of human UCH37 deubiquitinase, primary screen, biochemical, Ub-AMC cleavage, fluorescence. inhibition, % (no concentration beside the values). hit rate 0.33% among 330,000. Ubiquitin carboxyl-terminal hydrolase isozyme L5 (Homo sapiens), Q9Y5K5. purified proteasome/UCH37;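 active = mean inhibition over replicate wells above about 20%, limit read from the data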;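 note: 0% = compound-free wells with enzyme and 100% = wells lacking proteasome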
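Material: Human UCH37 enzyme supplied as purified proteasome complex | Schedule: 30 min compound-proteasome preincubation then 25 min substrate reaction, room temperature | Detection: AMC fluorescence from Ub-AMC cleavage, excitation 355 nm, emission 460 nm | Benchmarks: Wells without proteasome as full block, compound-free enzyme plus substrate as uninhibited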
UCH37 reconfirm: retest of human UCH37 deubiquitinase inhibitors, confirmation, biochemical, Ub-AMC cleavage rate, fluorescence. shares compounds with UCH37 DUB inh. inhibition, % at 20 µM. Proteasome-bound UCH37. hit rate 27% among 480;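 active = average inhibition over replicates above about 50%, so the earlier screening hit is confirmed, limit read from the data; inactive = the rest, counted as false positives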;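 note: based on cleavage rate fitted by regression over a 30 min kinetic read; 0% = proteasome plus Ub-AMC and 100% = Ub-AMC without proteasome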
Neddyl inh conf: blockade of NEDD8 conjugation to cullin – biochemical, TR-FRET, single concentration, confirmation | hit rate 13% among 1,800 | TR-FRET cullin neddylation biochemical assay | calls only at 25 µM | AID 652217, 2013 | shares compounds with Neddylation inh; in the data active = inhibition above about 40%;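 note: neddylation substrate is the cullin 1 ring ligase complex with SKP2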
An asterisk follows results filed as active; i = inactive; nt = no result shown; + = active, no number. Most compounds without a hit are left out; they make up all but 1.4% or so of the library.

SMILES	Neddylation inh	CTSL1 counter	UBC9 SUMO inh	UCH37 DUB inh	others
NC(=N[N+](=O)[O-])N1CCN(C(=O)c2ccc(Cl)cc2)CC1	nt	nt	nt	1.9
COc1cc(C(c2c(C)[nH]n(-c3ccccc3)c2=O)c2c(C)[nH]n(-c3ccccc3)c2=O)cc(OC)c1OC	-17.4	8.0	nt	52.8*	UCH37 reconfirm=94.2*
CN1CCC2(CC1)C(C#N)=C(N)NC(S)=C2C#N	-4.6	-1.3	57.2*	1.2
CN(C)c1ccc(/C=C/c2cc[n+](C)c3ccccc23)cc1	-9.6	nt	-120.2	1.6
Cn1c(=O)[nH]c2nncnc2c1=O	-35.2	2.8	nt	30.1*	UCH37 reconfirm=39.9
NC(=N[N+](=O)[O-])N1CCN(C(=O)c2ccccn2)CC1	nt	nt	nt	1.1
O=C(N/N=C/c1c(O)n(Cc2ccc(F)cc2)c(=O)[nH]c1=O)c1ccccc1O	31.9	1.4	-36.2	-32.8
O=C(N/N=C/c1c(O)n(Cc2ccccc2)c(=O)[nH]c1=O)c1ccccc1O	41.0*	5.1	-9.4	-19.8
C[n+]1ccc(-c2ccccc2)c2ccccc21	27.9*	2.2	nt	-54.4	Neddyl inh conf=+
CC(=O)O[C@@H]1C=C[C@](C)(O)C[C@@H](C)CC=C[C@H]2[C@H](O)C(C)=C(C)[C@H]3[C@H](Cc4ccccc4)NC(=O)[C@@]123	nt	nt	nt	3.2
COC(=O)C1=C(c2ccc(OC(F)(F)F)cc2)C[C@@H]2CC[C@H]1N2C(=O)NCCNC(C)=O	-19.6	nt	nt	-0.1
CC1CCCC=CC2CC(O)CC2C(O)C=CC(=O)O1 (centres undefined)	nt	nt	nt	-1.0
COc1ccc(CN2C(=O)NC(=O)/C(=C/c3ccc([N+](=O)[O-])s3)C2=O)cc1	-21.9	1.9	45.8	nt
CN(C)C(=O)Oc1ccc(Cl)c2cccnc12	42.5*	1.6	21.5	-11.1	Neddyl inh conf=i
Cc1c(C=NO)c2ccccc2n1C	nt	nt	nt	0.6
Cc1c(N=Nc2c(O)[nH]c(=S)[nH]c2=O)c(=O)n(-c2ccccc2)n1C	-24.9	10.8	-9.3	30.2*	UCH37 reconfirm=9.8
CN(C)C(=O)Oc1c(Cl)cc(Cl)c2ccccc12	-17.8	-0.2	12.5	2.0
COc1cc(C=NNC(=O)Cn2c([N+](=O)[O-])cnc2C)ccc1OC(=O)N(C)C	nt	nt	nt	2.9
CCN(CC)c1ccc(/C=C2\C(=O)NC(=S)N(c3ccc(OC)cc3OC)C2=O)o1	14.0	2.4	nt	26.8*	UCH37 reconfirm=31.9
Oc1ccc(C=NNP(=S)(c2ccccc2)c2ccccc2)cc1	nt	nt	nt	3.8
COC(=O)C1=C(c2ccc(OC(F)(F)F)cc2)C[C@@H]2CC[C@H]1N2C(=O)NCCOc1ccc(OC)cc1	-17.2	nt	nt	48.6*	UCH37 reconfirm=4.0
O=C1CN=C(c2ccc(Br)cc2)c2oc3ccccc3c2N1	40.5*	0.0	0.5	1.3	Neddyl inh conf=i
CNC(=O)ON=C(N)Cc1csc2ccc(Cl)cc12	nt	nt	nt	3.1
CC(C)(C)NC(=S)N=C(N)N[N+](=O)[O-]	nt	nt	nt	2.8
Cc1cc(N(CCCl)CCCl)ccc1C=NNC(=O)c1cccnc1	38.6*	nt	nt	3.7	Neddyl inh conf=i
SMILES	Neddylation inh	CTSL1 counter	UBC9 SUMO inh	UCH37 DUB inh	others
CC(C)[C@H]1C(=O)N2CCC[C@H]2[C@]2(O)O[C@](NC(=O)[C@@H]3C=C4c5cccc6[nH]cc(c56)C[C@H]4N(C)C3)(C(C)C)C(=O)N12	7.7	36.2*	63.7	-316.8
COc1cc2c(cc1OC)-c1c(OC)c(OC)cc3c1C(C2)N(C)CC3 (centres undefined)	-33.2	3.2	17.6	28.1*	UCH37 reconfirm=38.0
O=C(CSC1c2ccccc2-c2ccccc21)NN=Cc1ccc(C(=O)O)cc1	nt	nt	nt	1.9
CCN(CC)c1ccc(C=C2C(=O)N(C)C(=S)N(C)C2=O)o1	-8.0	2.0	4.8	10.3
CC(C)C[C@H]1C(=O)N2CCCC2[C@]2(O)O[C@](NC(=O)[C@@H]3C=C4c5cccc6[nH]cc(c56)CC4N(C)C3)(C(C)C)C(=O)N12 (some centres undefined)	25.1	30.7*	30.6	-17.2
O=C1NC(=O)N(Cc2ccc(F)cc2)C(=O)/C1=C\c1ccc([N+](=O)[O-])s1	-20.0	5.4	63.4*	nt
O=C1CN=C(c2ccc[nH]2)c2cc(Cl)ccc2N1	39.1*	0.2	14.7	1.4	Neddyl inh conf=+
CN(CN=C(N)N[N+](=O)[O-])S(=O)(=O)c1ccccc1	nt	nt	nt	2.7
COc1cc2[nH]c(=O)n(-c3ccccc3)c(=O)c2cc1OC	21.6	-1.8	8.3	-24.0
C=C1[C@@H](C)[C@H]2[C@H](Cc3ccccc3)NC(=O)[C@]23OC(=O)C=C[C@H](O)CCC[C@@H](C)CC=C[C@H]3[C@@H]1O	nt	nt	nt	1.0
COC(=O)C(O)(c1c(C)[nH]n(-c2ccccc2)c1=O)C(F)(F)F (centres undefined)	-1.7	19.8*	22.1	84.9*	UCH37 reconfirm=60.1*
CCn1nc(/C=C/c2ccccc2)nc2c(=O)n(C)c(=O)nc1-2	-68.3	nt	98.6*	95.7*	UCH37 reconfirm=99.9*
COc1ccc(N2C(=O)NC(=O)/C(=C/c3ccc([N+](=O)[O-])s3)C2=O)cc1	-32.0	-1.1	50.8*	12.9
O=C1NC(=S)N(Cc2ccco2)C(=O)/C1=C\c1cccs1	nt	nt	94.2*	nt
COc1cc(C=NNP(=S)(c2ccccc2)c2ccccc2)ccc1O	nt	nt	nt	2.2
CCCCCCC(=O)N/N=C/c1c(O)n(C(C)CC)c(=S)[nH]c1=O (centres undefined)	33.5	2.9	-45.4	3.5
COc1ccc(N2C(=O)/C(=C/c3ccc(N(C)C)o3)C(=O)NC2=S)cc1	0.7	5.8	-0.4	25.2*	UCH37 reconfirm=25.2
CCN(CC)CCN=Cc1c(O)n(CCC2=CCCCC2)c(=O)[nH]c1=O	4.4	-1.6	15.2	-0.9
CCOC(=O)c1c(N=CC2C(=O)NC(=S)NC2=O)sc2c1CCC2	nt	nt	nt	3.8
CCN(CC)c1ccc(/C=C2\C(=O)NC(=S)N(C)C2=O)o1	-1.0	2.0	5.4	26.1*	UCH37 reconfirm=29.0
O=C1NC(=O)C(=Cc2ccc(N3CCOCC3)o2)C(=O)N1	-4.6	6.4	15.5	27.0*	UCH37 reconfirm=35.7
CCn1c(O)c(/C=N/NC(=O)c2ccccc2)c(=O)[nH]c1=S	60.3*	3.0	2.5	-27.2	Neddyl inh conf=i
CCCCCCC(=O)N/N=C/c1c(O)n(C2CC2)c(=S)[nH]c1=O	55.9*	0.5	-23.1	9.3	Neddyl inh conf=i
O=c1[nH]c(=O)n(CCC2=CCCCC2)c(O)c1C=NCc1cccnc1	-0.3	2.5	15.9	43.8*	UCH37 reconfirm=42.2
Nc1cc2nc3ccccc3nc2cc1N	-39.2	0.3	81.1*	7.2
COC(=O)c1nc(-c2ccc3c(n2)C(=O)C(N)=C(OC)C3=O)c(N)c(-c2ccc(OC)c(OC)c2O)c1C	-43.9	110.2*	49.2	69.0*	UCH37 reconfirm=36.7
COc1cccc(N2C(=O)/C(=C/c3ccc(C)o3)C(=O)NC2=S)c1	-4.8	0.1	23.2	4.9
CC(=NOC(=O)N(C)C)c1ncc(C(F)(F)F)cc1N1CCOCC1	nt	nt	nt	2.9
COc1cc2c(cc1O)C[C@H]1NCCc3cc4c(c-2c31)OCO4	24.5*	10.6	3.2	-4.0
COC(=O)C(O)(c1c[nH]c2ccccc12)C(F)(F)F (centres undefined)	1.6	-2.4	6.1	1.2

Screens deposited in PubChem by several laboratories.
